pIC50: −log10 of the molar value. The source made the active and inactive calls.

By inhibition is commonly meant how much of the control response was suppressed. The term pIC50 denotes the negative decadic logarithm of the IC50, by convention in mol/L.

The target of data set [1] is T1, Receptor-type tyrosine-protein phosphatase zeta (Homo sapiens, UniProt P23471). Briefly: Inhibition of PTPRZ1 in human HeLa cells assessed as increase in EGF-induced tryrosine phosphorylation at 0.1 to 10 uM incubated for 10 mins after EGF stimulation for 10 mins by ELISA relative to control. In kind it is cell-based. The procedure, abridged: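 HeLa cells were grown in RPMI-1640 with 10% FBS and seeded at 2 × 10^4 cells/well in triplicate. After 24 h serum starvation, cells received 50 ng/mL EGF for 10 min, then compound at 0.1, 1.0 or 10.0 μM for 10 min, against 0.25% DMSO control. Total phosphotyrosine was measured by a tyrosine-phosphorylation ELISA kit. A rise of at least 10% was the selection criterion.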
T1 sequence (P23471 whole entry): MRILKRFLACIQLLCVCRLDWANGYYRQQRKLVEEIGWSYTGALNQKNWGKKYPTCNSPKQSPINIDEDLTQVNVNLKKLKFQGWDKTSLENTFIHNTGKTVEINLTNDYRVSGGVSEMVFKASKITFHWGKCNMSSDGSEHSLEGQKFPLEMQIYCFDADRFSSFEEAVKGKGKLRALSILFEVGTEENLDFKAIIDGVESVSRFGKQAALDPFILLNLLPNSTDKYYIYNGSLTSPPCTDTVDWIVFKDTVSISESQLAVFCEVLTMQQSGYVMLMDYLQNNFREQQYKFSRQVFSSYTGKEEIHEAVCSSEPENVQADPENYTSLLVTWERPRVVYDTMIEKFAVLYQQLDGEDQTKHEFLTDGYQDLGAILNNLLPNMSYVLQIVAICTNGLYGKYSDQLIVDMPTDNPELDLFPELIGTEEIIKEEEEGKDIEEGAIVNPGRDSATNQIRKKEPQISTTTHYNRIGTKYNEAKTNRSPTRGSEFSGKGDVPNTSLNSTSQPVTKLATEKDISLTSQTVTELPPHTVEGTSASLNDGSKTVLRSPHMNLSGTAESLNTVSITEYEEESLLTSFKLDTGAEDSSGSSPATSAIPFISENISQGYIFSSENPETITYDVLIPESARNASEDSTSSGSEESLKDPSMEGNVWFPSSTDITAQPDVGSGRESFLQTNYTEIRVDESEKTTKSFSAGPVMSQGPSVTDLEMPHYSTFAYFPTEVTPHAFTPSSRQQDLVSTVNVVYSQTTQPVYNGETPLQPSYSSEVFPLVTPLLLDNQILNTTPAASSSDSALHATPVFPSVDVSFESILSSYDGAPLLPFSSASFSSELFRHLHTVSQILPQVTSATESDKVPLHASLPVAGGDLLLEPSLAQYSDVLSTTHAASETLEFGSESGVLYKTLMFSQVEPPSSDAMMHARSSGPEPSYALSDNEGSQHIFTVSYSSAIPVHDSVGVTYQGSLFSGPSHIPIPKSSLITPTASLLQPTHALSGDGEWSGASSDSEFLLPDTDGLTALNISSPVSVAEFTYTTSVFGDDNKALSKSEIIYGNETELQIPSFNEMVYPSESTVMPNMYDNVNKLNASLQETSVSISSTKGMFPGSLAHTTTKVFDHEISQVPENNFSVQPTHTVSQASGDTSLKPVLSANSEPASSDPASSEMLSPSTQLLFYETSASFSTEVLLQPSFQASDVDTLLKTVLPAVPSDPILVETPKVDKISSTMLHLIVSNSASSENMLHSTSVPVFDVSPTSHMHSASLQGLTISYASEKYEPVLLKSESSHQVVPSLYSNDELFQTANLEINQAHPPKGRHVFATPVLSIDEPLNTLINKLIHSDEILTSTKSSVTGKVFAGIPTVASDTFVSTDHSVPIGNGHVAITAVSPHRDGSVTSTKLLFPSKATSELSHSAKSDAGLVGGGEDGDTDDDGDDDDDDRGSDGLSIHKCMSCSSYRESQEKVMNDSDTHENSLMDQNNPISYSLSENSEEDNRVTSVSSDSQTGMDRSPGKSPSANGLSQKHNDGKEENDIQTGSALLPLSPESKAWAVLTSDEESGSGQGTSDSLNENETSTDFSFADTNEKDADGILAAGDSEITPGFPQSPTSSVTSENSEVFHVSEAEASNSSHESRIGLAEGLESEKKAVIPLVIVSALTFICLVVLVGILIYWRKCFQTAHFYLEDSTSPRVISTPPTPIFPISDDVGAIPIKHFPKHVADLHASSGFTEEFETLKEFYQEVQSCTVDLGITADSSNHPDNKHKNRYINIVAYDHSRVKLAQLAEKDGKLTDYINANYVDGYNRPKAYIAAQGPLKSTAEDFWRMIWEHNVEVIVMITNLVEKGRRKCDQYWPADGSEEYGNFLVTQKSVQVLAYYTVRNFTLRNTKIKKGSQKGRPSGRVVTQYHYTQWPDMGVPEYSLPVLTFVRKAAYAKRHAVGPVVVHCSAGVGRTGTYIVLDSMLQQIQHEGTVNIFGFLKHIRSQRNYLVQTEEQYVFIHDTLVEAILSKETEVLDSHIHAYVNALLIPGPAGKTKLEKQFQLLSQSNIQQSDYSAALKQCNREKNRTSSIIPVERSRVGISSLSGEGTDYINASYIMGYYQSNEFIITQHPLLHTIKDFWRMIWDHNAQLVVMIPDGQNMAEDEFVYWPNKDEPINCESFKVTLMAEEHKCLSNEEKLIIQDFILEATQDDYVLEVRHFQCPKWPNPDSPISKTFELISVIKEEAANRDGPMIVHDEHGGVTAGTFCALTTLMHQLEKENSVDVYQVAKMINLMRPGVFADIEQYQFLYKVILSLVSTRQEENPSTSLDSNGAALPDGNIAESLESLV
For orientation: ELISA stands for enzyme-linked immunosorbent assay.

Data set [2] addresses T1, Receptor-type tyrosine-protein phosphatase zeta. The data set is described as follows: Inhibition of human recombinant PTPRZ1 using pNPP as substrate at 1 uM by fluorescence spectrometric analysis relative to control. The procedure, abridged: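 Screening used single-point testing at 1.0 μM against 0.1 μM human recombinant PTPRZ1 with p-NPP substrate. Phosphate release was detected with a phosphate sensor reagent by fluorescence (excitation 430 nm, emission 450 nm). The cutoff for activity was at least 10% inhibition of phosphatase activity.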

Data set [3] has the same target. Briefly: Inhibition of PTPRZ1 (unknown origin) using pNPP as substrate preincubated for 15 mins followed by substrate addition measured after 10 mins by spectrophotometric analysis.
Data set [4] deals with T2, Tyrosine-protein phosphatase non-receptor type 1 (Homo sapiens, UniProt P18031).
T2 sequence (P18031 whole entry): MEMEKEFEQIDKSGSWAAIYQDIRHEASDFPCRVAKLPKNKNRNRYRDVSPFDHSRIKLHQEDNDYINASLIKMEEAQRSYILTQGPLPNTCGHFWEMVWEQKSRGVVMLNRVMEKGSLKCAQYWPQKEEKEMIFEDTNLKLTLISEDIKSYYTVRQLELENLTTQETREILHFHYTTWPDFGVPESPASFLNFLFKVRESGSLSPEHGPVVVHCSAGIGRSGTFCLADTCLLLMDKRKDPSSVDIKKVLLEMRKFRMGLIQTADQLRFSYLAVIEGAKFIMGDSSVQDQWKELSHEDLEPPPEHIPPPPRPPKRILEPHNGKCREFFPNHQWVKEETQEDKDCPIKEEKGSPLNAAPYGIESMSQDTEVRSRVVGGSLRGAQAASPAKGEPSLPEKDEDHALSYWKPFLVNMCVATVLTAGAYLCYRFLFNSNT
The data set is described as follows: Inhibition of human recombinant PTP1B using pNPP as substrate by fluorescence spectrometric analysis. Particulars: for pIC50: read-out: IC50. The essentials:
(§1)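 Human recombinant enzyme (PTPRZ1 or PTP1B) was used at 0.1 μM with p-NPP substrate. Released phosphate was detected with a phosphate sensor reagent as a fluorescence increase (excitation 430 nm, emission 450 nm). IC50 was derived from compound concentrations of 0.001–100 μM.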

The target of data set [5] is T1, Receptor-type tyrosine-protein phosphatase zeta. Briefly: Inhibition of human recombinant PTPRZ1 using pNPP as substrate by fluorescence spectrometric analysis. The procedure, abridged:
as §1

Data set [6] shares this target. Briefly: Inhibition of PTPRZ1 in human SH-SY5Y cells assessed as increase in TrkA tryrosine 490 phosphorylation at 1 to 10 uM after 20 mins by Western blot analysis relative to control. It counts as cell-based. The procedure, abridged: (§2)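 Human SH-SY5Y cells were grown in EMEM/F12 (1:1) with 10% FBS at 37 °C, 5% CO2, then switched to serum-free medium. They were treated for 20 min with 1.0, 5.0 or 10.0 μM compound or DMSO vehicle. Lysates (20 μg protein) were western blotted for phospho-TrkA Y490 and phospho-ALK Y1278, reprobed for total TrkA/ALK, detected by ECL and quantified by densitometry. Data are mean ± S.E.M., ANOVA/Tukey.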
Background: A western blot detects proteins with antibodies after separation by electrophoresis.

Data set [7] in a line: Drug level in mouse brain at 60 mg/kg after 1 hr by GC-MS analysis. Particulars: read-out: Drug uptake. It counts as ADME, organism-based. The procedure, abridged: (§3)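 Mice were dosed at 60 mg/kg by oral gavage and killed 1 h later. Brain and plasma were analyzed by GC-MS (EI at 70 eV, full scan m/z 50–600). Plasma (100 μL) was precipitated with three volumes of cold methanol, dried and reconstituted in heptane. The reference was a standard serially half-diluted in heptane from 5 μg/mL. Concentrations were a preliminary estimate.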

The test system of a further data set is PC-12. Briefly: Cytoprotective activity against amphetamine-induced toxicity in rat PC12 cells at 1 uM after 20 hrs by MTT assay. It counts as functional, cell-based. The procedure, abridged: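 Rat PC12 cells were grown in RPMI-1640 with 10% FBS at 10^4 cells/well. They were incubated for 20 h with 1.0 mM amphetamine plus 1.0 μM compound. Viability was read by MTT: cells were washed, given medium with MTT (20 μL of a 5 mg/mL stock) for 4 h, solubilized in DMSO, and absorbance read at 570 nm. Data are mean ± S.E.M., compared by one-way ANOVA with Tukey's test.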

The nature of data set [8]: Drug level in mouse plasma at 60 mg/kg after 1 hr by GC-MS analysis. In kind it is ADME, organism-based. The procedure, abridged:
as §3

Data set [9] has as its target T1, Receptor-type tyrosine-protein phosphatase zeta. Briefly: Inhibition of PTPRZ1 in human SH-SY5Y cells assessed as increase in Alk tryrosine 1278 phosphorylation at 1 to 10 uM after 20 mins by Western blot analysis relative to control. In kind it is cell-based. The procedure, abridged:
as §2

Take `FC(F)(F)Sc1ccc(CNc2ccc(SC(F)(F)F)cc2)cc1`: the inhibition in data set [1] is no less than 10%. Also, the inhibition entry in data set [2] was “inactive”.
Regarding `FC(F)(F)Sc1ccc(NCc2ccc(Cl)cc2)cc1`, the inhibition result in data set [1] was “inactive”.
As for `O=S(=O)(c1ccc(COc2ccc(S(=O)(=O)C(F)(F)F)cc2)cc1)C(F)(F)F`, the inhibition entry in data set [1] and in [2] was “inactive” throughout. The pIC50 in data set [3] is 5.46.
With `O=C(Cc1ccc(SC(F)(F)F)cc1)NCc1ccc(SC(F)(F)F)cc1`, the inhibition in [1] and in [2] was no less than 10% each time. In addition, the IC50 entry in data set [4] is listed as “Not Active”. Also, the negative logarithm of the IC50 (pIC50) in data set [5] was 6.10.
In the case of `FC(F)(F)Sc1ccc(CNCc2ccc(SC(F)(F)F)cc2)cc1`, the inhibition in data set [1] and in data set [2] was no less than 10% in each case. For the same molecule, the pIC50 in data set [4] is 6.15; in data set [5], 7.00.
With `O=C(Cc1ccc(S(=O)(=O)C(F)(F)F)cc1)NCc1ccc(S(=O)(=O)C(F)(F)F)cc1`, the inhibition in data set [1] is no less than 10%. Further, the inhibition entry in data set [2] was “inactive”.
In the case of `O=C(NCc1ccc(SC(F)(F)F)cc1)c1ccc(SC(F)(F)F)cc1`, the inhibition in data set [1] and in data set [2] was no less than 10% in each case. For the same molecule, in data set [4], the IC50 entry was “Not Active”. In addition, the pIC50 in [5] was less than 4.00.
With `FC(F)(F)Sc1ccc(CNCc2ccccc2)cc1`, the inhibition entry in data set [1] was “inactive”.
Consider `FC(F)(F)Sc1ccc(NCc2ccccc2)cc1`, for which the inhibition in [1] and in data set [2] was no less than 10% throughout. Moreover, the pIC50 in data set [4] is 6.00; in data set [5], 5.30.
With `O=S(=O)(c1ccc(OCc2ccc(SC(F)(F)F)cc2)cc1)C(F)(F)F`, the inhibition result in [1] and in data set [2] was “inactive” throughout. In data set [6], the fold change (FC) fell in the range of 2 to 3.
Regarding `FC(F)(F)Sc1ccc(COc2ccc(SC(F)(F)F)cc2)cc1`, the inhibition in data set [1] and in data set [2] was no less than 10% in each case. Besides, the fold change (FC) in [6] was 2 to 3; in data set [9], 2. The figures for the concentration at 1 h in data set [7] and in data set [8] were 500 to 1000 ng/mL and 100 to 300 ng/mL, respectively. Further, the IC50 entry in data set [4] was “Not Active”. Moreover, the result in the data set with PC-12 was Active. The pIC50 in data set [5] is 7.00.
For `O=C(Cc1ccc(SC(F)(F)F)cc1)Nc1ccc(SC(F)(F)F)cc1`, the inhibition in data set [1] was no less than 10%. In addition, in data set [2], the inhibition result is “inactive”.
With `O=C(Cc1ccc(S(=O)(=O)C(F)(F)F)cc1)Nc1ccc(S(=O)(=O)C(F)(F)F)cc1`, the inhibition in [1] and in [2] was no less than 10% throughout. For the same molecule, in data set [4], the IC50 result was “Not Active”. The pIC50 in data set [5] was less than 5.00.
For `FC(F)(F)Sc1ccc(OCc2ccncc2)cc1`, the inhibition in data set [1] was less than 10%. Moreover, the inhibition result in data set [2] was “inactive”.
Regarding `FC(F)(F)Sc1ccc(CN(Cc2ccc(SC(F)(F)F)cc2)Cc2ccc(SC(F)(F)F)cc2)cc1`, the figures for the inhibition in data set [1] and in data set [2] were no less than 10% and less than 10%, respectively.
The matching figures for `O=C(Nc1ccc(SC(F)(F)F)cc1)c1ccc(SC(F)(F)F)cc1`: no less than 10% and “inactive”.
The matching figures for `O=C(Nc1ccc(S(=O)(=O)C(F)(F)F)cc1)c1ccc(S(=O)(=O)C(F)(F)F)cc1`: “inactive” and “inactive”.

Source of the values: ChEMBL document CHEMBL4251614, “Development of inhibitors of receptor protein tyrosine phosphatase β/ζ (PTPRZ1) as candidates for CNS disorders” (Eur J Med Chem, 2018).
